{"data": "Published values collected from several papers", "Chymotrypsinogen A": "Chymotrypsinogen A (Bos taurus, UniProt P00766)", "Toll-like receptor 1/2": "Toll-like receptor 1/2 (Homo sapiens, UniProt O60603+Q15399)", "RORC": "Nuclear receptor ROR-gamma (RORC, Homo sapiens, UniProt P51449)", "note": "Protocols differ between the studies behind these lines."}
{"Compound": "CCCC[C@H](NC(=O)[C@H](CCC(N)=O)NC(=O)[C@H](CO)NC(=O)CCCCCN)C(=O)N[C@@H](CCCBr)B(O)O", "target": "Chymotrypsinogen A", "observed": "enzyme activity", "action": "inhibitor", "technique": "fluorescence", "endpoint": "Ki", "value": "251 nM"}
{"Compound": "CNc1ccc(C(F)(F)F)cc1-n1cnc(-c2ccc(C(F)(F)F)cc2)c1", "target": "Toll-like receptor 1/2", "observed": "reporter gene", "action": "agonist", "endpoint": "EC50", "value": "240 nM"}
{"Compound": "CC(C)C[C@H](NC(=O)[C@H](Cc1ccccc1)NC(=O)[C@@H](N)Cc1ccc(O)cc1)C(=O)N[C@@H](Cc1ccccc1)C(=O)N[C@@H](CCCNC(=N)N)C(=O)N1CCC[C@H]1C(=O)N[C@@H](CCCNC(=N)N)C(=O)N[C@@H](CC(N)=O)C(N)=O", "target": "Neuromedin-U receptor 1 (Mus musculus, UniProt O55040)", "observed": "β-arrestin recruitment", "action": "agonist", "endpoint": "EC50", "value": "11.5 nM"}
{"Compound": "COc1ccccc1COc1ccc2c(c1)N(S(=O)(=O)c1cccc(C(F)(F)F)c1)CC2", "target": "RORC", "observed": "ligand displacement", "technique": "radioligand", "endpoint": "IC50", "value": "200 nM"}
{"Compound": "Cc1cnc(-c2ccc(-c3ccc(NC(=O)Nc4c(F)cc(F)cc4F)cc3F)c3c2C(=O)NC3)[nH]1", "target": "Tyrosine-protein kinase Fer (FER, Homo sapiens, UniProt P16591)", "observed": "binding", "technique": "competition with immobilised ligand", "endpoint": "Kd", "value": "14 nM"}
{"Compound": "CCNc1ccc([N+](=O)[O-])cc1-n1cnc(-c2ccc([N+](=O)[O-])cc2)c1", "target": "Toll-like receptor 1/2", "observed": "reporter gene", "action": "agonist", "endpoint": "EC50", "value": "> 100000 nM"}
{"Compound": "NC(=O)C1=CN([C@@H]2O[C@H](COP(=O)(O)OP(=O)(O)OC[C@H]3O[C@@H](n4cnc5c(N)ncnc54)[C@H](O)[C@@H]3O)[C@@H](O)[C@H]2O)C=CC1", "target": "ADH1 (Saccharomyces cerevisiae, UniProt P00330, H16R)", "observed": "enzyme activity", "action": "inhibitor", "endpoint": "Ki", "value": "12000 nM"}
{"Compound": "Cc1cc2nc3c(=O)[nH]c(=O)nc-3n(C[C@H](O)[C@H](O)[C@H](O)COP(=O)(O)OP(=O)(O)OC[C@H]3O[C@@H](n4cnc5c(N)ncnc54)[C@H](O)[C@@H]3O)c2cc1C", "target": "Pumilio homolog 2 (Homo sapiens, UniProt Q8TB72)", "observed": "binding", "setting": "lysate", "endpoint": "Kd", "value": "15 nM"}
{"Compound": "O=S(=O)(c1cccc(C(F)(F)F)c1)N1c2cc(OCc3c(Cl)cncc3Cl)ccc2CC1C(F)(F)F (centres unmarked)", "target": "RORC", "observed": "ligand displacement", "technique": "radioligand", "endpoint": "IC50", "value": "150 nM"}
{"Compound": "O=C(Cn1cc(CN2CCN(c3cc4c(cc3F)c(=O)c(C(=O)O)cn4C3CC3)CC2)nn1)Nc1ccc(S[C@@H]2O[C@H](CO)[C@H](O)[C@H](O)[C@H]2O)cc1", "target": "PA-I galactophilic lectin (lecA, Pseudomonas aeruginosa, UniProt Q05097)", "observed": "ligand displacement", "technique": "FP", "endpoint": "Ki", "value": "3820 nM"}
{"Compound": "CNc1ccc([N+](=O)[O-])cc1-n1cnc(-c2ccc3ccccc3c2)c1", "target": "Toll-like receptor 1/2", "observed": "reporter gene", "action": "agonist", "endpoint": "EC50", "value": "420 nM"}
{"Compound": "O=S(=O)(c1cccc(C(F)(F)F)c1)N1CCc2ccc(OCc3c(Cl)cccc3Cl)cc21", "target": "RORC", "observed": "ligand displacement", "technique": "radioligand", "endpoint": "IC50", "value": "130 nM"}
{"Compound": "CCCC[C@H](NC(=O)[C@H](CCC(N)=O)NC(=O)[C@H](CO)NC(=O)C[C@@H](Cc1ccc2ccccc2c1)NC(=O)CCCCCN)C(=O)N[C@@H](CCCBr)B(O)O", "target": "Chymotrypsinogen A", "observed": "enzyme activity", "action": "inhibitor", "technique": "fluorescence", "endpoint": "Ki", "value": "506 nM"}
{"Compound": "CNc1ccc(C#N)cc1-n1cnc(-c2ccc([N+](=O)[O-])cc2)c1", "target": "Toll-like receptor 1/2", "observed": "reporter gene", "action": "agonist", "endpoint": "EC50", "value": "11000 nM"}
